Source: PubChem
Most compounds without a hit are left out; they make up all but 2.3% or so of the library.
NPY-Y1 antag: NPY-Y1 (human) receptor antagonism; P25929; HEK293-CNG Y1 cells, membrane potential fluorescence; NPY at EC95, then isoproterenol; inhibition, % at 3.6 µM; 200,000 tested, 1% active; AID 1040;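 active = inhibition above the campaign mean inhibition of all tested compounds plus 3 SD, cut at about 20% in these data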;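 note: 0% = DMSO wells given NPY plus isoproterenol and 100% = isoproterenol alone without NPY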
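Test system – HEK293 Y1/CNG channel cell line · Also added – NPY agonist 25 nM, then isoproterenol 1 µM plus Ro 20-1724 25 µM · Compound dosing – one concentration, 3.6 µM, in 0.4% DMSO · Schedule – compound incubation 1 h at room temperature, readout 45 min post-stimulation · Technique – fluorescence, membrane potential probe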
m-calpain inh: calpain II (pig) inhibition; purified calpain II, fluorogenic peptide substrate, 30 min; inhibition, % at 16 µM; 220,000 tested, 0.37% active; AID 1236;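 active = inhibition above about 50%, limit read from the data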
NPY-Y1 PAM-ag: potentiates or activates human NPY-Y1 receptor. activation, % at 3.6 µM. P25929. 220,000 tested, 0.37% active. NPY-Y1 expressing cells, potentiator/agonist activation; in the data active = activation above about 33%, passing the limit was not always enough;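 note: cells stimulated with NPY at EC10 then isoproterenol at EC100; 0% = low agonist plus stimulus and 100% = saturating agonist plus stimulus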
Tb hexokinase: T. brucei hexokinase 1 inhibition | inhibition, % at 10 µM | recombinant TbHK1, G6PDH-coupled NADH A340 | 220,000 tested, 0.11% active;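 active = inhibition of 50% or more in the single-dose primary screen; inactive = inhibition below 50%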
NPY-Y2 PAM-ag: human NPY-Y2 potentiation or agonism, primary screen. P49146. 220,000 tested, 0.45% active. activation, % at 3.6 µM. cells expressing NPY-Y2, potentiator/agonist read-out; in the data active = activation above about 27%;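 note: cells stimulated with NPY near EC25 plus isoproterenol at EC100; 0% = vehicle plus submaximal agonist and 100% = vehicle plus saturating agonist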
Target sequence (P49146 whole entry, looked up): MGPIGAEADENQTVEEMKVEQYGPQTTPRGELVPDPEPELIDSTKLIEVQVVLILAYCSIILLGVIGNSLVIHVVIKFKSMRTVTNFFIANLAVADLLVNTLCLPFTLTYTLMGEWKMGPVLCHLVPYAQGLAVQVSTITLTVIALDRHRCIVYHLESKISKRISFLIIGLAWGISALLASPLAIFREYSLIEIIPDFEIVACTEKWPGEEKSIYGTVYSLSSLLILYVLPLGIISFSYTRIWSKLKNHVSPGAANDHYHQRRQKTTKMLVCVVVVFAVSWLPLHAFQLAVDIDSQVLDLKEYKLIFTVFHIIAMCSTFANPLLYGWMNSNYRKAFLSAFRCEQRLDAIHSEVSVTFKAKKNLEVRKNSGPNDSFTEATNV
NPY Y2 blocker: NPY-Y2 (human) receptor antagonism; P49146; NPY-Y2 expressing cells, antagonist mode; inhibition, % at 2.7 µM; 140,000 tested, 0.99% active; AID 793;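 note: 0% = vehicle with agonist challenge and 100% = reference antagonist with challenge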
NPY-Y1 ant conf: confirmation of human neuropeptide Y receptor Y1 antagonists. shares compounds with NPY-Y1 antag. HEK293-CNG NPY-Y1, membrane potential fluorescence, cAMP; NPY challenge against isoproterenol-raised cAMP. inhibition, % at 3.6 µM. 1,200 tested, 21% active. AID 1254; in the data active = inhibition above about 20%;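 note: 0% = vehicle with agonist plus stimulus and 100% = stimulus alone without agonist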
NPY2 antag ctr: human NPY-Y2 antagonism in NPY-Y1 counter-screen. AID 1255. inhibition, % at 3.6 µM. HEK293 NPY-Y2 CNG membrane potential fluorescence; cells given NPY, then isoproterenol. 1,200 tested, 28% active. shares compounds with NPY-Y1 antag;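 note: 0% = DMSO with agonist challenge and 100% = reference antagonist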
Starred values were filed as active, the others as inactive; i = inactive; . = no result given. Cut-off read from the data, not from the text of the source, unless noted: active = inhibition above about 17%; inactive = the rest.

SMILES	NPY-Y1 antag	m-calpain inh	NPY-Y1 PAM-ag	Tb hexokinase	NPY-Y2 PAM-ag	NPY Y2 blocker	NPY-Y1 ant conf	NPY2 antag ctr
Cc1cc(C(=O)Cn2nc(C(=O)O)c3ccccc3c2=O)c(C)n1-c1ccc(F)cc1	22*	-15	-39	1	-23	13	14	12
Cc1cc(C)cc(NC(=O)c2oc3ccccc3c2COc2ccccc2)c1	23*	19	-31	20	-18	-1	5	12
COCCCN1CCN(C2Cc3ccccc3Sc3ccc(Cl)cc32)CC1 (configuration not stated)	26*	13	-60	-12	-33	16	8	16
COC(=O)CNC(c1ccccc1)c1cc(C)ccc1NS(=O)(=O)c1ccc(C)cc1 (configuration not stated)	6	-7	-12	5	1	8	.	.
CNc1ccc(/C=C(\CCC(=O)O)c2nc3ccccc3s2)cc1[N+](=O)[O-]	26*	-4	-79	-18	-24	15	39*	52*
CCOC(=O)c1c(NC(=O)C2COc3ccccc3O2)sc2c1CCN(Cc1ccccc1)C2 (configuration not stated)	22*	10	-64	-3	-16	5	23*	20*
N#Cc1nc(-c2ccco2)oc1N1CCCC1	-6	i	-7	-26	-8	7	.	.
C=CCOc1ccc(CNc2ccc3[nH]c(=O)[nH]c3c2)cc1	5	-11	5	-1	1	.	.	.
CC1CCCN(CCCOc2ccccc2-c2ccccc2)C1 (configuration not stated)	25*	-19	-5	-3	-10	.	14	11
O=C(N/N=C1\CCCc2ccccc21)c1cccc([N+](=O)[O-])c1	-1	1	-1	-10	5	3	.	.
CCCCN(CCCC)c1cc(C)nc(-c2ccccc2O)n1	22*	-31	-6	-3	-11	10	16	17
Oc1ccccc1OCc1nc2ccccc2s1	1	20	-20	7	-3	2	.	.
CCCCNc1nc2ccccc2n1CC(=O)Nc1c(C)cccc1CC	31*	0	-35	-3	7	10	20	14
CCOC(=O)C1(Cc2ccccc2)CCN(Cc2cc(OC)c3c(c2)OCO3)CC1	25*	-16	-1	11	-8	.	7	10
CC1CCCC(NC(=O)COC(=O)/C=C/c2ccc(S(=O)(=O)N3CCOCC3)cc2)C1C (configuration not stated)	.	-2	3	2	-12	.	.	.
Cc1cccc(NC(=O)C2C3CCC4C(CCC32)C4(Cl)Cl)c1 (configuration not stated)	28*	5	-8	-1	-1	16	15	6
CCOC(=O)N1CCN(C(=O)c2ccc3c(=O)n(Cc4ccccc4OC)c(=S)[nH]c3c2)CC1	22*	-60	3	-10	-34	11	3	6
CCOC(=O)C1(CCc2ccccc2)CCN(Cc2c(O)cccc2OC)CC1	33*	-6	-33	18	-11	.	27*	25*
COC(=O)c1cc(-c2ccc(Br)cc2)on1	23*	-10	-49	-3	-44	15	12	17*
COC(=O)c1nnn(-c2cccc(Cl)c2)c1C(=O)OC	.	-21	18	0	-10	.	.	.
CCN(CC)S(=O)(=O)c1ccc(NC(=O)COC(=O)c2ccc(NC(=O)CC#N)cc2)cc1	-2	-189	-12	-1	1	.	.	.
CN1CCC(N(C)C(=O)c2cc(=O)c3ccccc3o2)CC1	-1	21	-4	7	-5	.	.	.
CCN(CC)CCNC(=O)C1c2cc(OC)c(OC)cc2C(=O)N(C)C1c1cccs1 (configuration not stated)	6	-40	8	7	10	.	.	.
CCN(CC)C(=O)/C(=C\c1ccc(Br)cc1)NC(=O)c1ccccc1OC	23*	-4	-35	-3	-5	6	13	9
CC1CC(C)CN(S(=O)(=O)c2ccc(C(=O)N(c3ccccn3)C3CCCCC3)cc2)C1 (configuration not stated)	31*	-8	-15	-5	-5	.	9	7
SMILES	NPY-Y1 antag	m-calpain inh	NPY-Y1 PAM-ag	Tb hexokinase	NPY-Y2 PAM-ag	NPY Y2 blocker	NPY-Y1 ant conf	NPY2 antag ctr
CCOC(=O)N1CCN(C(=O)c2ccc(Oc3ccc([N+](=O)[O-])cc3)cc2)CC1	6	37	-24	-12	1	.	.	.
Cc1c(Cl)ccc2c(C(=O)NCCN3CCCCC3)cc(-c3ccccn3)nc12	25*	-5	-102	0	-63	.	20	29*
CCOc1ccc(NS(=O)(=O)c2ccc3c(c2)CCN3C(=O)C2CCC2)cc1	9	-44	-28	0	-9	7	.	.
NC(=O)C1CCN(Cc2nc3cc(C(F)(F)F)ccc3c(=O)[nH]2)CC1	.	3	-13	4	-15	.	.	.
O=C(C[n+]1cc(-c2ccccc2)n2c1CCC2)OCc1ccccc1	4	10	2	3	1	6	.	.
O=[N+]([O-])c1cc(Oc2cccnc2)cc([N+](=O)[O-])c1	-1	-4	-21	-2	-1	2	.	.
CCOC(=O)C1(CC2CCCCO2)CCN(Cc2c(C)cc(C)cc2-n2cccn2)CC1 (configuration not stated)	24*	4	-15	-2	-10	.	9	8
O=C(Nc1ccc(OC(F)(F)F)cc1)Nc1cccc([N+](=O)[O-])c1	-9	10	4	4	12	0	.	.
Cc1nc2nc(SCC(=O)O)nn2c(C)c1Cc1ccccc1Cl	23*	14	-28	-1	-12	.	12	6
Cc1cc(-c2ccccc2)nc(Oc2cccc(C(F)(F)F)c2)c1S(C)(=O)=O	29*	32	-25	-1	-17	6	6	2
Cc1cccc(NC(=O)c2cc(Cl)nc3ccccc23)c1	24*	23	-107	2	-58	16	8	12
Cc1nn(-c2ccccc2)c2nc(N)c(C#N)c(-c3ccc(F)cc3)c12	23*	-108	-29	0	-18	4	4	16
O=C(NC(=S)NCc1ccc(F)cc1)c1ccccc1	23*	29	-17	-3	-13	6	4	3
CN(c1cccc(NC(=O)c2ccc(N(C)S(=O)(=O)c3ccccc3)cc2)c1)S(C)(=O)=O	41*	24	9	-2	-7	.	1	1
O=C(Cn1c(NCCO)nc2ccccc21)NCC1CCCO1 (configuration not stated)	-3	-37	3	-9	-3	.	.	.
Cc1c(-c2cccc(Cl)c2)nc2ccccc2c1C(=O)OCC(=O)Nc1ccc2c(c1)OCO2	-2	-1	-9	-2	4	-1	.	.
